Experiments:
[1] = Solubility in pure water at room temperature; type: physicochemical; conditions: for Soluble or not at R.T.: room temperature; for solubility: water
[2] = Storage modulus / gel forming of peptide gel with PBS; type: physicochemical
[3] = system: gastric or colon submucosal layer; assay: Mucosal elevation by submucosal injection; type: in vivo; conditions: 0.5 ml of 1% w/v PRVDP9 or 10 mg ml^-1 sodium hyaluronate, rabbit, 30 min
TEM of peptide hydrogel = type: physicochemical; conditions: 6 mg ml^-1 peptide, hydrogel with PBS, 1% phosphotungstic acid stain
Summary of the method: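 Peptide was dissolved in pure water at 6 mg ml−1, then 10× PBS was added to give at most 1× PBS. The resulting hydrogel was dropped onto a copper grid and the excess blotted with filter paper. It was negatively stained with 1% phosphotungstic acid for 15 s, air-dried and imaged by transmission electron microscopy.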

Row | Molecule | Soluble or not at R.T. ([1]; 1% w/v) | Soluble or not at R.T. ([1]; 2% w/v) | Gel forming ([2]; 1% w/v peptide) | Gel forming ([2]; 2% w/v peptide) | solubility [1] [mg/mL] | further results
1 | Ac-PKLDLKLDP-NH2 [PKLDP9, AC-PKLDLKLDP-amide] | Yes | Yes | No | No |  | 
2 | Ac-PKVEVKVEP-NH2 [PKVEP9, AC-PKVEVKVEP-amide] | Yes | Yes | Yes | Yes | ≥ 40 | 
3 | Ac-PRVEVRVEP-NH2 [PRVEP9, Ac-PRVEVRVEP-amide] | No |  |  |  |  | Soluble or not at R.T. ([1]; 0.5% w/v): No
4 | CC(=O)N[C@@H](CCCNC(=N)N)C(=O)N[C@@H](C)C(=O)N[C@@H](CC(=O)O)C(=O)N[C@@H](C)C(=O)N[C@@H](CCCNC(=N)N)C(=O)N[C@@H](C)C(=O)N[C@@H](CC(=O)O)C(=O)N[C@@H](C)C(=O)N[C@@H](CCCNC(=N)N)C(=O)N[C@@H](C)C(=O)N[C@@H](CC(=O)O)C(=O)N[C@@H](C)C(=O)N[C@@H](CCCNC(=N)N)C(=O)N[C@@H](C)C(=O)N[C@@H](CC(=O)O)C(=O)N[C@@H](C)C(N)=O [RADA16, AC-RADARADARADARADA-NH2, reference compound] |  |  |  |  | < 30 | Concentration of peptide solution at which it self-assembled into a gel ([2]; peptide solution, without triggering): 3 % w/v
5 | Ac-PKIEIKIEP-NH2 [PKIEP9, AC-PKIEIKIEP-amide] | Yes |  | No |  |  | Soluble or not at R.T. ([1]; 0.5% w/v): Yes; Gel forming ([2]; 0.5% w/v peptide): No
6 | Ac-RVDVRVDV-NH2 [RVDV8, AC-RVDVRVDV-NH2] |  |  |  |  | < 30 | 
7 | Ac-PRIDIRIDP-NH2 [PRIDP9, AC-PRIDIRIDP-amide] | Yes | Yes | No | No |  | 
8 | Ac-PRVDVRVDP-NH2 [PRVDP9, AC-PRVDVRVDP-NH2] | Yes | Yes | Yes | Yes | ≥ 40 | Solubility (comparison, in words) [1]: superior solubility as compared with PRVD9; HE staining of colonic mucosa after submucosal injection [3]: showed a bulge, and the cavity was evenly filled with red-stained self-assembling peptides; Nanostructure by TEM (TEM of peptide hydrogel): formed a dense nanofiber scaffold; Gel forming when mixed with PBS (vial turned upside down) ([2]; 1%, 2%, 3% w/v in pure water, 10× PBS added to not exceed 1×, stand 10 seconds): good gel-forming ability; Storage modulus of peptide gel (in words) ([2]; 3% w/v peptide, gel with PBS, recorded at 1 Hz): almost equivalent to that of 2.5% w/v RADA
9 | Ac-VRVDVRVDV-NH2 [VRVDV9, AC-VRVDVRVDV-NH2] |  |  |  |  | < 30 | 
